We go through 15 molecules from ChEMBL document CHEMBL4219229, “Synthesis and antiproliferative activity of derivatives of the phyllanthusmin class of arylnaphthalene lignan lactones” (Bioorg Med Chem, 2018).

In assay [1] the test system is HT-29. In words: Cytotoxicity against human HT-29 cells measured after 24 to 72 hrs by SRB assay. Type of assay: functional, cell-based. A digest of the protocol:
(§1)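 Cells from ATCC: HT-29 in RPMI 1640 with 10% FBS and 1% P/S; OVCAR3 in RPMI 1640 with 20% FBS, 1% P/S and 10 µg/mL insulin. Both kept at 37°C in 5% CO₂ and passaged at most 20 times. Seeded at 2,500–5,000 cells/well, attached overnight, then treated 24, 48 or 72 h (DMSO final 0.25%). Fixed, SRB-stained protein read out; normalized to vehicle; IC₅₀ from dose-response curves.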

The test system of assay [2] is OVCAR-3. The assay is described as follows: Cytotoxicity against human OVCAR3 cells measured after 24 to 72 hrs by SRB assay. Type of assay: functional, cell-based. A digest of the protocol:
as §1
Background: The SRB assay estimates cell density from bound dye.

The test system of assay [3] is MDA-MB-435. In words: Cytotoxicity against human MDA-MB-435 cells after 72 hrs by CellTiter96 AQueous one solution cell proliferation assay. Type of assay: functional, cell-based. As to conditions: MDA-MB-435, 72 h.
Assay [4] deals with DNA topoisomerase 2-alpha (Homo sapiens) (UniProt P11388). The assay is described as follows: Inhibition of full-length recombinant human topoisomerase-2alpha expressed in yeast expression system assessed as reduction in enzyme-mediated supercoiled pBR322 DNA relaxation at 50 to 100 uM measured after 15 mins by ethidium bromide staining based agarose gel electrophoresis. A digest of the protocol: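 Topo IIα (125 ng) with 150 ng negatively supercoiled pBR322 and 1 mM ATP in 10 mM Tris-HCl pH 8.0, 50 mM KCl, 50 mM NaCl, 0.1 mM EDTA, 5 mM MgCl₂, 2.5% glycerol, drug in DMSO; started with enzyme, 15 min at 37°C, SDS/EDTA stop. Products resolved on 1% TBE agarose, ethidium bromide stained, imaged under UV.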

For assay [5], the system named is MDA-MB-231. The assay is described as follows: Cytotoxicity against human MDA-MB-231 cells after 72 hrs by CellTiter96 AQueous one solution cell proliferation assay. Type of assay: functional, cell-based. As to conditions: MDA-MB-231, 72 h.
Assay [6] in a line: Cytotoxicity against human K/VP.5 cells after 72 hrs by CellTiter96 AQueous one solution cell proliferation assay. As to conditions: K/VP.5, 72 h. Type of assay: functional, cell-based. Put shortly: (§2)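 K562 and etoposide-resistant K/VP.5 cells (~1/5 topo IIα level) in suspension at 7.5 × 10⁴ cells/ml exposed to DMSO vehicle or serial compound concentrations (final DMSO 0.5%), triplicate wells; 72 hr at 37°C, then MTS reagent 1 hr at 37°C, absorbance 490 nm. IC₅₀ from four-parameter logistic fit; relative resistance = IC₅₀ K/VP.5 ÷ IC₅₀ K562; n = separate-day repeats.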

Assay [7] in a line: Resistance index, ratio of IC50 for human K/VP.5 cells to IC50 for human etoposide-sensitive K562 cells. Type of assay: functional. Put shortly: as §2
Assay [8] relates to K562. In words: Cytotoxicity against human etoposide-sensitive K562 cells after 72 hrs by CellTiter96 AQueous one solution cell proliferation assay. Type of assay: functional, cell-based. As to conditions: K562, 72 h. Put shortly: as §2
Assay [9] is described as follows: Selectivity ratio of IC50 for human OVCAR3 cells to IC50 for human HT-29 cells. Type of assay: functional.
Assay [10] has as its target DNA topoisomerase 2-alpha (Homo sapiens) (UniProt P11388). Conditions: 100 uM.

pIC50: −log10 of the molar value. Active and inactive are the calls of the source. The calls are words filed in the database; no cut-off is given here.

Sequence of DNA topoisomerase 2-alpha (Homo sapiens) (P11388 whole entry): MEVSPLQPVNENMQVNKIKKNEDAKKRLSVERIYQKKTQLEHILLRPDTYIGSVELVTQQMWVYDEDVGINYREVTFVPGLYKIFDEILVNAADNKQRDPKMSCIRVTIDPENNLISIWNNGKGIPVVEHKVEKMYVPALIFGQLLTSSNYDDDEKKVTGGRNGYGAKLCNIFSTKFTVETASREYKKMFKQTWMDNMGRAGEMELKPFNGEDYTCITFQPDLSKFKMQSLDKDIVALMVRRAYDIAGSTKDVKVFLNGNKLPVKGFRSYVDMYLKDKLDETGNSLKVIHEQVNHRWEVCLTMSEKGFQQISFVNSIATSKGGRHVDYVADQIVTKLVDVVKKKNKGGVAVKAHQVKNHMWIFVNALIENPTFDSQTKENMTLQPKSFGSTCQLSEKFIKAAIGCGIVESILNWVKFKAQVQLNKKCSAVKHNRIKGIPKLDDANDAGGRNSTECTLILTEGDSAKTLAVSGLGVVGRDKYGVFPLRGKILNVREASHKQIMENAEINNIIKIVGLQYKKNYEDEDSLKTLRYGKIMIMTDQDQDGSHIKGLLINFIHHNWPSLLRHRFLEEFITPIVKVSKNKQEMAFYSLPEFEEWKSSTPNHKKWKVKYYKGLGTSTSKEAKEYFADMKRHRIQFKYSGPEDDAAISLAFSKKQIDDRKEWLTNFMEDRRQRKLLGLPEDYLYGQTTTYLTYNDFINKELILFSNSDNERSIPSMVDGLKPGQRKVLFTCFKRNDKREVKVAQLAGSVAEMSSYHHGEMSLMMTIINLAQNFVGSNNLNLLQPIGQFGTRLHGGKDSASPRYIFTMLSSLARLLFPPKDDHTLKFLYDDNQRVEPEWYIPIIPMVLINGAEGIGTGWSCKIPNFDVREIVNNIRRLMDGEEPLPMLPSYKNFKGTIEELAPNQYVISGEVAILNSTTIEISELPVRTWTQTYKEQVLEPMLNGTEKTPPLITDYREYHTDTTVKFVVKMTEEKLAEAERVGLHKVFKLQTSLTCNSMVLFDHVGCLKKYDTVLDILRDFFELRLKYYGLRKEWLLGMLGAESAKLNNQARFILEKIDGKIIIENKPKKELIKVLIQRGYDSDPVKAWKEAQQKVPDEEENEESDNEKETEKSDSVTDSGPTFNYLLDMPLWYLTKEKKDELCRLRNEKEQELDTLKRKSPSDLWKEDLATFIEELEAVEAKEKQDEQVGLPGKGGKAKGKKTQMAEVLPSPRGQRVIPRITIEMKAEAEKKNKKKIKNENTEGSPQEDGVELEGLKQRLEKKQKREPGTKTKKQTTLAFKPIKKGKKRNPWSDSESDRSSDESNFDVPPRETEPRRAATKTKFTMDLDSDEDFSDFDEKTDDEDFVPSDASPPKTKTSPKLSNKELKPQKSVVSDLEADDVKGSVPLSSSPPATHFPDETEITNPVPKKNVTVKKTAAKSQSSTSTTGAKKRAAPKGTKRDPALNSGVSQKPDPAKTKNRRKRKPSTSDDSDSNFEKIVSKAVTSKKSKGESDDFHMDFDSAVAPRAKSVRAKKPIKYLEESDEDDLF

On to `CCOC(=O)c1c(C(=O)OCC)c(-c2ccc3c(c2)OCO3)c2cc(OC)c(OC)cc2c1O[C@@H]1OC[C@H](OC(C)=O)[C@H](OC(C)=O)[C@H]1OC(C)=O`, for which the pIC50 in [1] and in assay [2] was less than 5.00 each time.

As to `CC(=O)O[C@H]1C(=O)[C@@]2(C)[C@H]([C@H](OC(=O)c3ccccc3)[C@]3(O)C[C@H](OC(=O)[C@H](O)[C@@H](NC(=O)c4ccccc4)c4ccccc4)C(C)=C1C3(C)C)[C@]1(OC(C)=O)CO[C@@H]1C[C@@H]2O` [PACLITAXEL], the pIC50 in assay [1] and in [2] was 7.96 in each case.

Regarding `COc1cc2c(O[C@@H]3OC[C@H](OC(C)=O)[C@H](OC(C)=O)[C@H]3OC(C)=O)c3c(c(-c4ccc5c(c4)OCO5)c2cc1OC)C(=O)OC3`, the negative logarithm of the IC50 (pIC50) is 6.85 in assay [3]; 6.85 in assay [1]; 6.00 in assay [5]; 6.54 in assay [2]; 6.04 in [6]; 6.07 in assay [8]. Also, the inhibition entry in assay [4] is “Active”. Also, in assay [7], the “Ratio IC50” value is on record as 1.08.

Turning to `COc1cc2c(O[C@@H]3OC[C@H](OC)[C@H](OC)[C@H]3OC)c3c(c(-c4ccc5c(c4)OCO5)c2cc1OC)C(=O)OC3`, the negative logarithm of the IC50 (pIC50) is 6.85 in assay [3]; 6.89 in [1]; 6.19 in assay [5]; 6.09 in assay [2]; 5.89 in assay [6]; 5.90 in assay [8]. The inhibition result in assay [4] was “inactive”. In addition, in [7], the “Ratio IC50” value came out at 1.02.

Take `COc1cc2c(O[C@@H]3OC[C@H](OC(C)=O)[C@H](OC(C)=O)[C@H]3OC(C)=O)c3c(c(-c4ccc5c(c4)OCO5)c2cc1OC)COC3`: the negative-log IC50 (pIC50) was 5.85 in assay [1] and less than 5.00 in [2].

Regarding `COc1cc2c(O[C@@H]3O[C@H](COC(C)=O)[C@@H](O[C@@H]4O[C@H](COC(C)=O)[C@H](OC(C)=O)[C@H](OC(C)=O)[C@H]4OC(C)=O)[C@H](OC(C)=O)[C@H]3OC(C)=O)c3c(c(-c4ccc5c(c4)OCO5)c2cc1OC)C(=O)OC3`, the pIC50 was less than 5.00 in assay [3], 5.70 in [1], less than 5.00 in assay [5] and less than 5.00 in [2].

In the case of `COc1cc2c(O[C@@H]3OC[C@@H](O)[C@H](O)[C@H]3O)c3c(c(-c4ccc5c(c4)OCO5)c2cc1OC)C(=O)OC3`, the negative-log IC50 (pIC50) was 5.85 in assay [1] and 6.16 in [2].

With `COc1cc2c(O[C@@H]3OC[C@@H](OC)[C@H](OC)[C@H]3OC)c3c(c(-c4ccc5c(c4)OCO5)c2cc1OC)C(=O)OC3`, the pIC50 was 7.74 in [1], 5.12 in [2], 6.37 in assay [6] and 6.33 in assay [8]. Besides, the inhibition result in assay [4] is “Active”. The “Ratio IC50” value was more than 400 in assay [9] and 0.91 in assay [7].

As for `COc1cc2c(O)c3c(c(-c4ccc5c(c4)OCO5)c2cc1OC)C(=O)OC3` [DIPHYLLIN], the values for the pIC50 in assay [6] and in [8] were 5.64 and 5.62, respectively. Also, in assay [7], the “Ratio IC50” value stood at 0.97.

Regarding `COCc1c(C(=O)OC)c(-c2ccc3c(c2)OCO3)c2cc(OC)c(OC)cc2c1O[C@@H]1OC[C@@H](OC)[C@H](OC)[C@H]1OC`, the pIC50 was 5.77 in assay [1] and 6.35 in [2].

With `COc1cc2c(O[C@@H]3OC[C@@H](OC(C)=O)[C@H](OC(C)=O)[C@H]3OC(C)=O)c3c(c(-c4ccc5c(c4)OCO5)c2cc1OC)C(=O)OC3`, the negative logarithm of the IC50 (pIC50) is 6.64 in assay [3], 6.80 in assay [1], 5.29 in [5] and 6.24 in assay [2].

For the molecule `COc1cc([C@@H]2c3cc4c(cc3[C@@H](O[C@@H]3O[C@@H]5CO[C@@H](C)O[C@H]5[C@H](O)[C@H]3O)[C@H]3COC(=O)[C@H]23)OCO4)cc(OC)c1O` [ETOPOSIDE], the pIC50 was 4.82 in assay [1], 5.54 in assay [2], 4.45 in [6] and 5.91 in assay [8]. The inhibition result in assay [10] is “Active”. Moreover, the “Ratio IC50” value in assay [7] is recorded as 28.98.

In the case of `COc1cc2c(O[C@@H]3OC[C@H](OC(C)=O)[C@H](OC(C)=O)[C@H]3OC(C)=O)c3c(c(-c4ccc5c(c4)OCO5)c2cc1OC)COC3=O`, the pIC50 in assay [1] is 6.33; in [2] it was less than 5.00.

Regarding `COc1cc2c(O[C@@H]3OC[C@H](O)[C@H](O)[C@H]3O)c3c(c(-c4ccc5c(c4)OCO5)c2cc1OC)C(=O)OC3` [ACUTISSIMALIGNAN A], in [2], the negative-log IC50 (pIC50) was 5.32.

For `COc1cc2c(O[C@H]3OC[C@@H](OC(C)=O)[C@@H](OC(C)=O)[C@@H]3OC(C)=O)c3c(c(-c4ccc5c(c4)OCO5)c2cc1OC)C(=O)OC3`, the pIC50 in assay [3] is 6.30; in assay [1], 7.34; in [5] it was 5.66; in assay [2] it was 6.43.

One may read the pIC50 as the IC50 on a negative log10 scale, so that one unit is a factor of ten. A higher pIC50 goes with a small IC50.
